Columns and labels:
[1] = biological target: Kappa-type opioid receptor (Cavia porcellus, UniProt P41144); assay: Inhibitory concentration against Opioid receptor kappa 1 using [3H]- U-69,593 radioligand
How it was run: (§1)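 Guinea pig brain (minus cerebellum) homogenate in 0.05 M Tris pH 7.4, diluted 1:60 (0.8-1.5 mg protein/ml). Ligand tested in duplicate at nine concentrations; 60 min at 25 °C. Nonspecific binding defined with naloxone. Filtration, ice-cold buffer rinse, scintillation counting.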

[2] = biological target: Mu-type opioid receptor (Cavia porcellus) (UniProt P97266); assay: Irreversible binding affinity at mu-receptor was evaluated as % of control specific binding remaining unwashed at concentration of 80 (nM) using [3H]DAMGO radioligand
Chain of Mu-type opioid receptor (Cavia porcellus) (P97266 whole entry): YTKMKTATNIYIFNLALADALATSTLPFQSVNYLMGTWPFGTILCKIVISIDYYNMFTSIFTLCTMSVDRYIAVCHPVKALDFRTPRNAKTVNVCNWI
How it was run: (§2)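 Guinea pig brain homogenate (less cerebellum) in 0.05 M Trizma pH 7.4, diluted 1:60. It was incubated with ligand 60 min at 25 °C, then diluted in ice-cold buffer and centrifuged 10000g. Washed samples were resuspended in buffer, incubated 15 min at 37 °C and recentrifuged. Binding used 1.0 nM [3H]DAMGO for 60 min at 25 °C, with filtration and counting. Nonspecific binding was set with 10 µM naloxone. Triplicates; % specific binding was taken relative to recovery controls.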

[3] = biological target: Kappa-type opioid receptor (Cavia porcellus) (UniProt P41144); assay: Irreversible binding affinity at Opioid receptor kappa 1 was evaluated as % of control specific binding remaining unwashed at concentration of 50 (nM) using [3H]U-69593 radioligand
Chain of Kappa-type opioid receptor (Cavia porcellus) (P41144 whole entry): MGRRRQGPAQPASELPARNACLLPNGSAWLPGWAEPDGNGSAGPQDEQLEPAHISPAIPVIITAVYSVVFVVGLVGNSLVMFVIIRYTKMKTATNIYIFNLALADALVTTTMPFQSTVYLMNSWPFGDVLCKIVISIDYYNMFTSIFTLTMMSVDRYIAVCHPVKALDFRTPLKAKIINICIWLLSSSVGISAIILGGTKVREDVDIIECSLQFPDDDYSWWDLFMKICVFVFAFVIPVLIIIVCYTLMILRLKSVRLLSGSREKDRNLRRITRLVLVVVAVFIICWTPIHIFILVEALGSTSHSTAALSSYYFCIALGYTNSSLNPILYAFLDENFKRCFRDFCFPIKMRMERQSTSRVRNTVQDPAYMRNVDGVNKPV
How it was run: (§3)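 Diluted guinea pig brain homogenate is exposed to ligand for 60 min at 25 °C; protected samples are first preincubated 15 min at 37 °C with 1 naloxone. Washed samples are diluted in ice-cold Tris pH 7.4, spun at 10000g for 15 min at 4 °C, then resuspended and incubated 15 min at 37 °C, twice. Read-out is standard radioligand binding, expressed as % of recovery-sample specific binding. Test ligands run in triplicate; reference averaged over three assays.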

[4] = biological target: Kappa-type opioid receptor (Cavia porcellus) (UniProt P41144); assay: Irreversible binding affinity at Opioid receptor kappa 1 was evaluated as % of control specific binding remaining protected at concentration of 50 (nM) using [3H]U-69593 radioligand; how it was run: as §3
[5] = biological target: Opioid receptors; mu/kappa/delta; assay: Inhibitory concentration was determined against Opioid receptors using [3H]- bremazocine radioligand; type: protein assay, Cavia porcellus; how it was run: as §1
[6] = biological target: Kappa-type opioid receptor (Cavia porcellus) (UniProt P41144); assay: Irreversible binding affinity at Opioid receptor kappa 1 was evaluated as % of control specific binding remaining washed at concentration of 50 (nM) using [3H]U-69593 radioligand; how it was run: as §3
[7] = biological target: Mu-type opioid receptor (Cavia porcellus) (UniProt P97266); assay: Irreversible binding affinity at mu-receptor was evaluated as % of control specific binding remaining washed at concentration of 80 (nM) using [3H]DAMGO radioligand; how it was run: as §2
Mu-type opioid receptor = Mu-type opioid receptor (Cavia porcellus, UniProt P97266); assay: Inhibitory concentration was determined against Opioid receptor mu 1 using [3H]- DAMGO radioligand; how it was run: as §1
Chain of Mu-type opioid receptor (P97266 whole entry): as the sequence (P97266 whole entry) above

[8] = biological target: Mu-type opioid receptor (Cavia porcellus) (UniProt P97266); assay: Irreversible binding affinity at mu-receptor was evaluated as % of control specific binding remaining protected at concentration of 5 (nM) using [3H]-DAMGO radioligand; how it was run: as §3
[9] = biological target: Mu-type opioid receptor (Cavia porcellus) (UniProt P97266); assay: Irreversible binding affinity at mu-receptor was evaluated as % of control specific binding remaining unwashed at concentration of 2.5 (nM) using [3H]DAMGO radioligand; how it was run: as §3
[10] = biological target: Mu-type opioid receptor (Cavia porcellus) (UniProt P97266); assay: Irreversible binding affinity at mu-receptor was evaluated as % of control specific binding remaining unwashed at concentration of 5 (nM) using [3H]DAMGO radioligand; how it was run: as §2
[11] = biological target: Mu-type opioid receptor (Cavia porcellus) (UniProt P97266); assay: Irreversible binding affinity at mu-receptor was evaluated as % of control specific binding remaining washed at concentration of 2.5 (nM) using [3H]DAMGO radioligand; how it was run: as §2
[12] = biological target: Kappa-type opioid receptor (Cavia porcellus) (UniProt P41144); assay: Irreversible binding affinity at Opioid receptor kappa 1 was evaluated as % of control specific binding remaining unwashed at concentration of 30 (nM) using [3H]U-69593 radioligand; how it was run: as §3
[13] = biological target: Kappa-type opioid receptor (Cavia porcellus) (UniProt P41144); assay: Irreversible binding affinity at Opioid receptor kappa 1 was evaluated as % of control specific binding remaining unwashed at concentration of 42 (nM) using [3H]U-69593 radioligand; how it was run: as §3
[14] = biological target: Kappa-type opioid receptor (Cavia porcellus) (UniProt P41144); assay: Irreversible binding affinity at Opioid receptor kappa 1 was evaluated as % of control specific binding remaining washed at concentration of 30 (nM) using [3H]U-69593 radioligand; how it was run: as §3
[15] = biological target: Mu-type opioid receptor (Cavia porcellus) (UniProt P97266); assay: Irreversible binding affinity at mu-receptor was evaluated as % of control specific binding remaining washed at concentration of 5 (nM) using [3H]-DAMGO radioligand; how it was run: as §2
[16] = biological target: Kappa-type opioid receptor (Cavia porcellus) (UniProt P41144); assay: Irreversible binding affinity at Opioid receptor kappa 1 was evaluated as % of control specific binding remaining protected at concentration of 30 (nM) using [3H]U-69593 radioligand; how it was run: as §3
[17] = biological target: Kappa-type opioid receptor (Cavia porcellus) (UniProt P41144); assay: Irreversible binding affinity at Opioid receptor kappa 1 was evaluated as % of control specific binding remaining protected at concentration of 42 (nM) using [3H]U-69593 radioligand; how it was run: as §3
[18] = biological target: Kappa-type opioid receptor (Cavia porcellus) (UniProt P41144); assay: Irreversible binding affinity at Opioid receptor kappa 1 was evaluated as % of control specific binding remaining washed at concentration of 42 (nM) using [3H]U-69593 radioligand; how it was run: as §3
[19] = biological target: Mu-type opioid receptor (Cavia porcellus) (UniProt P97266); assay: Irreversible binding affinity at mu-receptor was evaluated as % of control specific binding remaining protected at concentration of 2.5 (nM) using [3H]DAMGO radioligand; how it was run: as §3
[20] = biological target: Kappa-type opioid receptor (Cavia porcellus) (UniProt P41144); assay: Irreversible binding affinity at Opioid receptor kappa 1 was evaluated as % of control specific binding remaining washed at concentration of 150 (nM) using [3H]U-69593 radioligand; how it was run: as §3
[21] = biological target: Kappa-type opioid receptor (Cavia porcellus) (UniProt P41144); assay: Irreversible binding affinity at Opioid receptor kappa 1 was evaluated as % of control specific binding remaining protected at concentration of 150 (nM) using [3H]U-69593 radioligand; how it was run: as §3
[22] = biological target: Mu-type opioid receptor (Cavia porcellus) (UniProt P97266); assay: Irreversible binding affinity at mu-receptor was evaluated as % of control specific binding remaining protected at concentration of 35 (nM) using [3H]DAMGO radioligand; how it was run: as §3
[23] = biological target: Mu-type opioid receptor (Cavia porcellus) (UniProt P97266); assay: Irreversible binding affinity at mu-receptor was evaluated as % of control specific binding remaining unwashed at concentration of 35 (nM) using [3H]DAMGO radioligand; how it was run: as §2
[24] = biological target: Kappa-type opioid receptor (Cavia porcellus) (UniProt P41144); assay: Irreversible binding affinity at Opioid receptor kappa 1 was evaluated as % of control specific binding remaining unwashed at concentration of 90 (nM) using [3H]U-69593 radioligand; how it was run: as §3
[25] = biological target: Mu-type opioid receptor (Cavia porcellus) (UniProt P97266); assay: Irreversible binding affinity at mu-receptor was evaluated as % of control specific binding remaining washed at concentration of 35 (nM) using [3H]-DAMGO radioligand; how it was run: as §2
[26] = biological target: Kappa-type opioid receptor (Cavia porcellus) (UniProt P41144); assay: Irreversible binding affinity at Opioid receptor kappa 1 was evaluated as % of control specific binding remaining protected at concentration of 90 (nM) using [3H]U-69593 radioligand; how it was run: as §3
[27] = biological target: Kappa-type opioid receptor (Cavia porcellus) (UniProt P41144); assay: Irreversible binding affinity at Opioid receptor kappa 1 was evaluated as % of control specific binding remaining washed at concentration of 90 (nM) using [3H]-U-69,593 radioligand; how it was run: as §3

Chain of Kappa-type opioid receptor (P41144 whole entry): as the sequence (P41144 whole entry) above

Oc1ccc2c3c1O[C@H]1[C@H](OCc4cccc(N=C=S)c4)CC[C@@]4(O)C(C2)N(CC2CC2)CCC314 (some centres not stated)
IC50 [1]: 17 nM | Control [2]: 4% | Control [3]: 12% | Control [4]: 25% | IC50 [5]: 27 nM | Control [6]: 25% | Control [7]: 14% | IC50 (Mu-type opioid receptor): 27 nM

Oc1ccc2c3c1O[C@H]1[C@H](OCc4ccccc4N=C=S)CC[C@@]4(O)C(C2)N(CC2CC2)CCC314 (some centres not stated)
IC50 [1]: 8.2 nM | Control [8]: 36% | Control [9]: 47% | Control [10]: 7% | Control [11]: 40% | Control [12]: 36% | Control [13]: 13% | Control [14]: 35% | Control [15]: 15% | Control [16]: 55% | Control [17]: 40% | IC50 [5]: 8.8 nM | Control [18]: 21% | Control [19]: 68% | IC50 (Mu-type opioid receptor): 0.8 nM

Oc1ccc2c3c1O[C@H]1[C@H](OCc4ccccc4CN=C=S)CC[C@@]4(O)C(C2)N(CC2CC2)CCC314 (some centres not stated)
IC50 [1]: 43 nM | Control [20]: 35% | Control [21]: 45% | IC50 [5]: 69 nM | IC50 (Mu-type opioid receptor): 20 nM

Oc1ccc2c3c1O[C@H]1[C@H](OCc4ccc(N=C=S)cc4)CC[C@@]4(O)C(C2)N(CC2CC2)CCC314 (some centres not stated)
IC50 [1]: 21 nM | Control [22]: 48% | Control [23]: 14% | Control [24]: 14% | Control [25]: 46% | Control [26]: 27% | IC50 [5]: 22 nM | Control [27]: 28% | IC50 (Mu-type opioid receptor): 9.6 nM

Reference: ChEMBL document CHEMBL1128234, “Isothiocyanate-substituted benzyl ether opioid receptor ligands derived from 6 beta-naltrexol” (J Med Chem, 1995)
